Where two headings read alike, the source gives them in different places.
Tests used:
[1] = system: RAW 264.7 macrophage cells; experiment: Protection from PMA-induced cytotoxicity; format: cell-based
RAW 264.7 cells = experiment: Cytotoxicity
[2] = system: RAW 264.7 macrophage cells; experiment: Intracellular ROS by DHE fluorescence in PMA-treated macrophages; format: cell-based; details: PMA 1 μg/mL 3 h; DHE 10 μM 30 min
[3] = H2S release measured with H2S-sensitive electrochemical probe; format: physicochemical
[4] = Conventional and cryogenic TEM of self-assembled nanostructures; format: physicochemical
Static light scattering = format: physicochemical; details: average
[5] = Nile Red assay, critical aggregation concentration; format: physicochemical; details: Nile Red fluorescence; 10 mM phosphate buffer pH 7.4, room temperature
Summary of the method: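 Test compound dissolved in 10 mM phosphate buffer pH 7.4 at room temperature, where it self-assembles. Nile Red fluorescence intensity was recorded across a series of test compound concentrations. CAC was calculated from the rise in intensity with concentration, taken as Nile Red solubilisation in the hydrophobic domain.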

[6] = PMA 2 μg/mL 3 h, Cys 800 μM, AdKOKOEE and AdKSKSE 200 μM (+ Cys), GYY4137 and Na2S 400 μM, Figure 4B
[7] = conventional and cryo-TEM, PB 10 mM pH 7.4, 1 mM

N[C@@H](CS)C(=O)O [Cys, cysteine, reference compound]
protective effect on viability of PMA-treated cells [1, 6]: Neither treatment with Cys alone nor treatment with a combination of the non-H2S-releasing control peptide (AdKOKOEE) and Cys showed any protective effect

C1COCCN1.COc1ccc(P(=S)(S)N2CCOCC2)cc1 (stereo not drawn) [GYY4137, reference compound]
protective effect on viability of PMA-treated cells [1]: Neither affected cell viability

[Na+].[Na+].[S-2] [Na2S, sodium sulfide, reference compound]
protective effect on viability of PMA-treated cells [1]: Neither affected cell viability

CCCCCCCCCCCCCC(=O)O[C@@H]1[C@@H](C)[C@@]2(O)[C@@H](C=C(CO)C[C@]3(O)C(=O)C(C)=C[C@@H]23)[C@@H]2C(C)(C)[C@]12OC(C)=O [PMA, phorbol 12-myristate 13-acetate]
concentration inducing significant cytotoxicity (RAW 264.7 cells; Figure 4A): ≥ 1000 ng/mL
cell viability after PMA alone (RAW 264.7 cells; PMA 2 μg/mL): 67%
ROS level (DHE red fluorescent signal) after PMA alone, versus untreated cells [2]: much brighter

AdKOKOEE
protective effect on viability of PMA-treated cells [1, 6]: Neither treatment with Cys alone nor treatment with a combination of the non-H2S-releasing control peptide (AdKOKOEE) and Cys showed any protective effect

AdKSKSE
H2S release rate relative to AdKsKsEE ([3]; Figure S13, both contain two SATO units and release similar amounts): somewhat faster
average length of short nanoworms ([4]; conventional TEM, UA stained, PB 10 mM pH 7.4, 100 μM): 33±2 nm
protective effect on viability of PMA-treated cells [1, 6]: some cell protective ability, but it was not as good as AdKSKSEE

AdKSKSEE
H2S release peaking time ([3]; PHDC 1 mM + Cys 4 mM in PB at rt, electrochemical probe, average of three runs): 125 ± 15 min
H2S release without Cys ([3]; PHDC 1 mM in PB at rt, no Cys, electrochemical probe): minimal H2S was detected
aggregation number (molecules per crescent nanostructure) (Static light scattering): 600
average external diameter of crescent nanostructures [4, 7]: 28±3 nm
average width of crescent nanostructures [4, 7]: 5±1 nm
aggregation number, estimate from nanocrescent volume ([4]; nanocrescent volume from TEM dimensions divided by estimated molecular volume): 560
critical aggregation concentration (CAC) [5]: 27 µM
cell viability on co-treatment with PMA ([1]; PMA 2 μg/mL, AdKSKSEE 200 μM + Cys 800 μM, 3 h, three experiments with five replicates): 95%

Source: PMC7702297 (Journal of the American Chemical Society, 2020)
